These results are taken from ChEMBL document CHEMBL1687909, “Design, synthesis, and biological evaluation of new cinnamic derivatives as antituberculosis agents” (J Med Chem, 2011).

The structures appear in SMILES notation. Converted amounts (≈) assume the structure as drawn.

The test system of assay [1] is Mycobacterium tuberculosis. Nature of the assay: Antituberculosis activity against Mycobacterium tuberculosis MYC5165 harboring InhA mutant gene after 7 days by MTT assay. It counts as functional. The essentials: (§1)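 Colorimetric MTT microassay: serial 2-fold dilutions from DMSO stocks in Middlebrook 7H9 broth, bacterial suspension in 7H9 added. After 6 days, MTT (1 mg/mL) added; 1 day later solubilization buffer, OD 570 nm. MIC = lowest concentration inhibiting growth, untreated bacilli as growth control.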

Assay [2] deals with Mycobacterium tuberculosis. Nature of the assay: Antituberculosis activity against Mycobacterium tuberculosis 1400 harboring KatG mutant gene after 7 days by MTT assay. It counts as functional. In short, it runs like this: as §1

For `CC(C)=CCOc1ccc(/C=C/C(=O)NNC(=O)c2ccncc2)cc1`, the MIC (in general, the least concentration at which growth counts as inhibited) was determined as 27 µM (≈ 9.49 µg/mL) in assay [1] and 68 µM (≈ 23.9 µg/mL) in assay [2].
With `NNC(=O)c1ccncc1` [ISONIAZID], the figures for the MIC in assay [1] and in assay [2] were 18 µM (≈ 2.47 µg/mL) and 729 µM (≈ 100 µg/mL), respectively.
With `CC(C)=CCOc1ccc(/C=C/c2nnc3c4ccccc4cnn23)cc1`, the MIC in assay [1] stood at 0.2 µM (≈ 0.0713 µg/mL); in assay [2], 0.4 µM (≈ 0.143 µg/mL).
For the compound `O=C(O)c1cn(C2CC2)c2cc(N3CCNCC3)c(F)cc2c1=O` [CIPROFLOXACIN], the MIC in assay [1] and in assay [2] was 5 µM (≈ 1.66 µg/mL) in each case.
In the case of `COc1ccc(/C=C/C(=O)NNC(=O)c2ccncc2)cc1`, the MIC is 16 µM (≈ 4.76 µg/mL) in assay [1] and 320 µM (≈ 95.1 µg/mL) in assay [2].
